Calls of active or inactive are those of the source. The calls are words filed in the database; no cut-off is given here.
How the values were obtained:
[1] = target: T1, G-protein coupled receptor 35 (Homo sapiens, UniProt Q9HC97); test: Competitive binding affinity to Nluc-fused human GPR35 expressed in CHO-K1 cells assessed as inhibition constant using furimazine as substrate incubated for 30 mins followed by substrate addition by in presence of 10-(4-(2-(4-(4-((2,8-dicarboxy-6-hydroxy-10-methylpyrido[3,2-g]quinolin-4-yl)oxy)butyl)-1H-1,2,3-triazol-1-yl)ethoxy)phenyl)-5,5-difluoro-2,7,9-trimethyl-5H-imidazo[1,2-c]pyrrolo[2,1-f][ …; format: cell-based
T1 sequence (Q9HC97 whole entry, the tested form may be a part): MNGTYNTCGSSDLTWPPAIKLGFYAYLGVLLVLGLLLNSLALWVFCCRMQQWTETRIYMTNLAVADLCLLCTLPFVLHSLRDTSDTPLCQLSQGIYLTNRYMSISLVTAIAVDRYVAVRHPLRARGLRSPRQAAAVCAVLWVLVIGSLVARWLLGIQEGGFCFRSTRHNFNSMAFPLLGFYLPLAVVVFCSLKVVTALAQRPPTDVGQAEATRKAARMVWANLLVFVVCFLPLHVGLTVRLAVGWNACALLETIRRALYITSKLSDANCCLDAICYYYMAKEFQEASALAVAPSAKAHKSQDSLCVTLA

[2] = target: T1, G-protein coupled receptor 35; test: Agonist activity at GPR-35 in human HT-29 cells assessed as DMR response in presence of ML-145
[3] = target: T1, G-protein coupled receptor 35; test: Agonist activity at human GPR-35 over expressed in CHO-K1 cells incubated for 1 hr followed by zaprinast stimulation by DMR assay; format: cell-based; conditions: filed as agonist
[4] = target: T1, G-protein coupled receptor 35; test: Agonist activity at GPR-35 in human HT-29 cells assessed as desensitization of zaprinast induced DMR response incubated for 1 hr followed by zaprinast stimulation; format: cell-based
[5] = target: T1, G-protein coupled receptor 35; test: Agonist activity at GPR-35 in human HT-29 cells by DMR assay; format: cell-based
Summary of the method: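 Label-free DMR was recorded in HT-29 cells endogenously expressing GPR35 across a range of probe concentrations. EC50 was taken from concentration–response curves. Values are mean ± SD of two independent measurements, each with four replicates.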

[6] = target: T1, G-protein coupled receptor 35; test: Binding affinity to Nluc-fused human GPR35 expressed in CHO-K1 cells using furimazine as substrate incubated for 30 mins in presence of zaprinast followed by substrate addition by […] equilibrium binding assay; format: cell-based
Summary of the method: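 CHO-K1 cells were transfected with human GPR35 carrying an N-terminal nano-luciferase tag. Fluorescent probes were added at varying concentrations for saturation BRET binding. […] Kd was derived from the data. Values are mean ± SD of three independent measurements, each in triplicate.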

[7] = target: T1, G-protein coupled receptor 35; test: Agonist activity at GPR-35 in human HT-29 cells incubated for 1 hr by DMR assay; format: cell-based
[8] = target: T1, G-protein coupled receptor 35; test: Reversible binding affinity to Nluc-fused human GPR35 expressed in CHO-K1 cells using furimazine as substrate incubated for 10 mins followed by addition of ML145 by kinetic assay; format: cell-based; conditions: filed as agonist
Summary of the method: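 Kinetic BRET binding used CHO-K1 cells expressing NLUC-tagged human GPR35. The BRET emission ratio was followed after adding probe (5 nM). 10 min later, ML-145 (10 μM) was added to dissociate the probe.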

Row | Compound | Ki [1] | IC50 [2] | Activity [3] | IC50 [4] | EC50 [5] | Kd [6] | also measured
1 | O=C(O)c1cc(C(=O)O)c2c(n1)C(=O)C(=O)c1cc(C(=O)O)[nH]c1-2 [PYRROLOQUINOLINE QUINONE] | 332 nM |  |  |  |  |  | 
2 | CC1=CC(C)=[N+]2C1=C(c1ccc(OCCn3cc(CCOCCOc4cc(C(=O)O)nc5c(C)c6nc(C(=O)O)cc(O)c6cc45)nn3)cc1)c1nc(C)cn1[B-]2(F)F |  | 769 nM | Active | 7.8 nM | 58.8 nM | 17.9 nM | 
3 | COC(=O)c1cnn(-c2ccc(F)cc2F)c1/C=N/NC(=S)NC(C)(C)C | 236 nM |  |  |  |  |  | 
4 | O=c1oc2c([N+](=O)[O-])c(O)c(Br)cc2cc1-c1nnn[nH]1 | 51 nM |  |  |  |  |  | EC50 [7]: 6 nM
5 | CC1=CC(C)=[N+]2C1=C(c1ccc(OCCn3cc(CCCOc4cc(C(=O)O)nc5c(C)c6nc(C(=O)O)cc(O)c6cc45)nn3)cc1)c1nc(C)cn1[B-]2(F)F |  | 1030 nM | Active | 9.6 nM | 80.8 nM | 7.4 nM | 
6 | Cc1c2[nH]c(C(=O)O)cc(=O)c2cc2c(=O)cc(C(=O)O)[nH]c12 | 6 nM |  |  |  |  |  | 
7 | COc1ccc(C(=O)Nc2cc(Br)ccc2-c2nnn[nH]2)cc1 | 10 nM |  |  |  |  |  | 
8 | CC1=CC(C)=[N+]2C1=C(c1ccc(OCCn3cc(CCCCOc4cc(C(=O)O)nc5c(C)c6nc(C(=O)O)cc(O)c6cc45)nn3)cc1)c1nc(C)cn1[B-]2(F)F |  | 542 nM | Active | 9.4 nM | 49.5 nM | 3.9 nM | Activity [8]: Active
9 | O=C(O)c1cc(=O)c2c(OCC(O)COc3cccc4oc(C(=O)O)cc(=O)c34)cccc2o1 [CROMOLYN] | 2970 nM |  |  |  |  |  | 
10 | O=C(O)c1cc2cc(Br)c(O)c(Br)c2oc1=O | 352 nM |  |  |  |  |  | 
11 | CC1=CC(C)=[N+]2C1=C(c1ccc(OCCn3cc(CCCCCOc4cc(C(=O)O)nc5c(C)c6nc(C(=O)O)cc(O)c6cc45)nn3)cc1)c1nc(C)cn1[B-]2(F)F |  | 398 nM | Active | 5.6 nM | 42.2 nM | 8.3 nM | 

Source: ChEMBL document CHEMBL5257098, “Development and Characterization of Fluorescent Probes for the G Protein-Coupled Receptor 35” (ACS Med Chem Lett, 2023)
